Assay outcomes as filed in PubChem BioAssay.
Rows were chosen to be rich in hits. Some 12% of all compounds tested hit in one or more screens of this group.
ABCB1 inh: inhibitors of human ABCB1 transporter, ABCG2 counter-screen; AID 1326; hit rate 0.067% among 190,000; P08183; CCRF-Adr cells, JC-1 efflux, flow cytometry; inhibition, % at 6.6 µM; in the data active = inhibition above about 40%;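 also: 0% = vehicle and 100% = reference inhibitor; higher value means more JC-1 retained so stronger ABCB1 efflux block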
Lmaj promast: Leishmania major promastigote growth inhibition; Leishmania major promastigotes, resazurin fluorescence viability; inhibition, % at 10 µM; hit rate 9% among 200,000; in the data active = inhibition above about 50%;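 also: promastigotes grown with compound for 44 hours at 28 °C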
WT yeast gro inh: growth inhibition of WT yeast, mitochondrial fusion screen | mitochondrial fusion phenotypic screen, WT strain | inhibition, % at 10 µM | hit rate 2.1% among 190,000; in the data active = inhibition above about 58%; tested in S. cerevisiae
RAM inhibit: inhibitors of the yeast RAM network; S. cerevisiae dse1pr::URA3 reporter, 5-FOA growth OD615, 2 d; analog-sensitive cbk1-as2 kinase mutant strain; inhibition, % at 50 µM; hit rate 1.8% among 190,000;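 active = inhibition above a set limit, 3 SD over mean compound inhibition, cut at about 8.4% in these data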;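 also: 0% = DMSO-only wells with no growth and 100% = 10 µM 1-NA-PP1 full growth; inhibition rescues growth on 5-FOA so higher OD means more RAM inhibition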
ABCG2 inh: inhibitors of human ABCG2 transporter, ABCB1 counter-screen | inhibition, % at 6.6 µM | hit rate 0.1% among 190,000 | IgMXP3 cells, JC-1 efflux, flow cytometry | Q9UNQ0;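 active = inhibition above 80%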;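 also: 0% = DMSO and 100% = nicardipine control wells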
Target sequence (Q9UNQ0 whole entry, looked up): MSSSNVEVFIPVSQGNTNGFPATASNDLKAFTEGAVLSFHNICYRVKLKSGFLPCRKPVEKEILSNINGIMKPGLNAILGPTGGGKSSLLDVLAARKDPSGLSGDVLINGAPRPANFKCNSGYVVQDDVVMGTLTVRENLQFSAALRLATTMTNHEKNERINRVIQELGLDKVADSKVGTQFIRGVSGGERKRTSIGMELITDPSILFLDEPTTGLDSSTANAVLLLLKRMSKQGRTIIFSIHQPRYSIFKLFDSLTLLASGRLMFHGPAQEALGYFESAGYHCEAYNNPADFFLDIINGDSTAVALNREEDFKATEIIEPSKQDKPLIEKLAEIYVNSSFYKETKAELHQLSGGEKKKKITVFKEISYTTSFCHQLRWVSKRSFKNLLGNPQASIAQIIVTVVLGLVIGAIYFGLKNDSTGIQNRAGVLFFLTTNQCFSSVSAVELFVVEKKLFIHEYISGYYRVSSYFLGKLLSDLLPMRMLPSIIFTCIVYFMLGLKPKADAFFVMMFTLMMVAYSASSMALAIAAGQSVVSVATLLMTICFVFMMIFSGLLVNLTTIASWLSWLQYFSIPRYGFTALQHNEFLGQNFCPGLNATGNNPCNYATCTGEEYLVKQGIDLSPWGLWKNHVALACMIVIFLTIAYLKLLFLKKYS
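Test system: IgMXP3 (ABCG2) plus far-red-tagged CCRF-Adr (ABCB1) cells. Reagent: JC-1 dye as substrate. Timing: 10 min exposure at 25 °C with rotation, no wash. Measured by: flow cytometric JC-1 green MFI at 530 nm. Read-out: percent efflux inhibition, scaled nicardipine 100% to DMSO 0%. Control set: nicardipine and DMSO wells.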
* = called active by the depositor.

`COc1ccc2cc(C#N)c(SCC(=O)N3CCCC3)nc2c1` gave ABCB1 inh 1, Lmaj promast 55*, WT yeast gro inh 18, RAM inhibit 3 and ABCG2 inh 1.
For Cc1cccc2cc(C(c3nnnn3Cc3ccc4c(c3)OCO4)N3CCCC3)c(=O)[nH]c12 (stereo not drawn) the results were ABCB1 inh 3, Lmaj promast 11, WT yeast gro inh -15, RAM inhibit 1 and ABCG2 inh 21.
Screening Cc1cc(C)cc(NC(=S)NCCN(C2CCCCC2)C2CCCC2)c1 returned ABCB1 inh 1, Lmaj promast 63*, WT yeast gro inh 38, RAM inhibit 0 and ABCG2 inh 11.
Screening Cc1ccc(S(=O)(=O)N2CCN(c3ccccc3)CC2)cc1C(N)=O returned ABCB1 inh 0, Lmaj promast -7, WT yeast gro inh 5, RAM inhibit 0 and ABCG2 inh 2.
`COc1cccc(CC(=O)N[C@@H](CCSC)c2nc3ccccc3[nH]2)c1` gave ABCB1 inh 0, Lmaj promast 5, WT yeast gro inh -2, RAM inhibit 1 and ABCG2 inh 1.
Screening CCN(CC)CCOc1c(Br)ccc2c1sc1nc3n(c(=O)c12)CCC3 returned ABCB1 inh 1, Lmaj promast 80*, WT yeast gro inh 10, RAM inhibit 0 and ABCG2 inh 0.
For O=CN1CCN(C(=O)COc2ccc(Cl)cc2Br)CC1 the results were ABCB1 inh 0, Lmaj promast -6, WT yeast gro inh 3, RAM inhibit 1 and ABCG2 inh 6.
`Cc1cccc(C(C)(C)C)c1OCCCCN1CCCC1` gave ABCB1 inh 1, Lmaj promast 100*, WT yeast gro inh 53, RAM inhibit 0 and ABCG2 inh 2.
Screening Cc1ccc(N=C2C(=S)N(c3ccc(C)cc3)C(=N)N2/N=C/c2ccc(Cl)cc2)cc1 returned ABCB1 inh 0, Lmaj promast 100*, WT yeast gro inh 25, RAM inhibit 1 and ABCG2 inh 0.
`Cc1ccc(S(=O)(=O)c2c(N)n(/N=C/c3ccco3)c3nc4ccccc4nc23)cc1` gave ABCB1 inh 0, Lmaj promast 59*, WT yeast gro inh 6, RAM inhibit 6 and ABCG2 inh 2.
For Cc1ccc(NC(=O)c2noc(C(C)C)c2[N+](=O)[O-])cc1 the results were ABCB1 inh 0, Lmaj promast 4, WT yeast gro inh -3, RAM inhibit 1 and ABCG2 inh 1.
N#C/C(=C\C=C\c1ccccc1)C(=O)NCc1cccnc1 was read as ABCB1 inh 1, Lmaj promast 49, WT yeast gro inh 1, RAM inhibit -1 and ABCG2 inh 13.
For O=P(O)(CN1CCCCC1)C1CCCCC1O (stereo not drawn) the results were WT yeast gro inh 18.
For O=C(NC(=S)NCc1ccccc1)c1ccccc1F the results were ABCB1 inh 0, Lmaj promast -2, WT yeast gro inh 6, RAM inhibit 1 and ABCG2 inh 0.
`CCCCOC(=O)C1=C(C)Nc2ncnn2C1c1cc(OC)ccc1OC` (stereo not drawn) gave ABCB1 inh 1, Lmaj promast 4, WT yeast gro inh 0, RAM inhibit 2 and ABCG2 inh 2.
Cc1c(N=C2C=CC(=O)c3ccccc32)c(=O)n(-c2ccccc2)n1C was read as ABCB1 inh 1, Lmaj promast 101*, WT yeast gro inh 13, RAM inhibit 7 and ABCG2 inh 6.
For COC(=O)c1ccc(N2CCN(CC(=O)c3ccc(-c4ccccc4)cc3)CC2)c([N+](=O)[O-])c1 the results were ABCB1 inh 1, Lmaj promast 19, WT yeast gro inh 8, RAM inhibit -1 and ABCG2 inh 10.
Screening O=c1c(-c2nn[nH]n2)coc2ccc(Cl)cc12 returned ABCB1 inh 1, Lmaj promast -3, WT yeast gro inh -5, RAM inhibit 0 and ABCG2 inh 5.
Screening NNC(=O)c1cc2c(N3CCC(Cc4ccccc4)CC3)ncnc2s1 returned ABCB1 inh 0, Lmaj promast -9, WT yeast gro inh 58*, RAM inhibit 5 and ABCG2 inh 1.
Screening O=C(N/N=C/c1ccc2c(c1)OCO2)c1cc(-c2ccccc2)nc2ccccc12 returned ABCB1 inh 0, Lmaj promast 23, WT yeast gro inh 24, RAM inhibit 6 and ABCG2 inh 0.
CCc1cccc(NC(=O)c2cc(S(=O)(=O)N(C)C)ccc2N2CCCC2)c1 was read as ABCB1 inh 2, Lmaj promast 32, WT yeast gro inh -19, RAM inhibit 11* and ABCG2 inh 7.
COc1ccc(NC(=O)CSc2nnc(Cn3cnc4ccccc43)o2)cc1 was read as ABCB1 inh 0, Lmaj promast -5, WT yeast gro inh 7, RAM inhibit 2 and ABCG2 inh 3.
O=C(N/C(=C/C=C/c1ccccc1)C(=O)N1CCCCC1)c1ccc([N+](=O)[O-])cc1 was read as ABCB1 inh 1, Lmaj promast 61*, WT yeast gro inh 13, RAM inhibit 3 and ABCG2 inh 11.
Screening Cc1cc(S(=O)(=O)N(Cc2ccccc2F)C2CC2)ccc1-n1cnnn1 returned ABCB1 inh 1, Lmaj promast 100*, WT yeast gro inh 17, RAM inhibit 5 and ABCG2 inh 2.
`COc1ccc2c(c1OC)C(=O)N1N=C(c3ccc(Cl)cc3)CC21` (stereo not drawn) gave ABCB1 inh 1, Lmaj promast 18, WT yeast gro inh 6, RAM inhibit 0 and ABCG2 inh 11.
Screening CCN1C(=O)/C(=C/C=C2\C=CN(CC)c3ccccc32)SC1=S returned ABCB1 inh 1, Lmaj promast -1, WT yeast gro inh 14, RAM inhibit 4 and ABCG2 inh 1.
Screening O=c1[nH]c2c(c(=O)[nH]1)CCC2 returned ABCB1 inh 1, Lmaj promast -2, WT yeast gro inh -20, RAM inhibit -1 and ABCG2 inh 0.
Screening O=C(OCC(=O)N1CCN(C(=O)c2ccco2)CC1)c1cc(-c2ccccc2)nc2ccccc12 returned ABCB1 inh 1, Lmaj promast 22, WT yeast gro inh 1, RAM inhibit 1 and ABCG2 inh 0.
`O=C(CSc1nccc(=O)[nH]1)Nc1ccc(F)c(Cl)c1` gave ABCB1 inh 1, Lmaj promast -5, WT yeast gro inh -3, RAM inhibit 2 and ABCG2 inh 2.
CN(C)c1cccc(C(=O)NCc2ccc(Cl)cc2)c1 was read as ABCB1 inh 1, Lmaj promast 27, WT yeast gro inh 0, RAM inhibit 1 and ABCG2 inh 18.
